High-throughput results as filed in PubChem BioAssay.
Only some compounds are listed: those with a hit (about 2.5% of all), similar ones and a draw of the others.
MEKK3 PB1 HTS: MEKK3-MEK5 PB1 interaction, increase or decrease; AID 1529; bead-based flow cytometry, Alexa488-MEK5 binding to MEKK3; actives lie on both sides; 0 = blocked by unlabeled MEK5, 100 = vehicle; Q99759; binding response (% of control), % at 10 µM; actives 1.4% (n = 290,000);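 active = binding response more than 3 SD above or below the average of its plate-row segment, actives on both sides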;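 also: Alexa488 bead fluorescence after subtracting the streptavidin-only scavenger bead signal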
ABCG2 inh: inhibitors of human ABCG2 transporter, ABCB1 counter-screen. Q9UNQ0. IgMXP3 cells, JC-1 efflux, flow cytometry. AID 1325. inhibition, % at 6.6 µM. actives 0.1% (n = 190,000);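 active = inhibition above 80%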
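System: two drug-resistant human cell lines, ABCG2 and ABCB1; controls: nicardipine high and DMSO low controls; times: 10 min exposure at 25 °C with rotation, no wash; detection: flow cytometry of retained JC-1 fluorescence; read-out basis: percent efflux inhibition, scaled nicardipine 100% to DMSO 0%; doses: one concentration, 6.6 µM final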
Efflux pump mplx: blocks antifungal efflux pumps in multiplex yeast assay; S. cerevisiae Candida pump triplex, Nile Red efflux; inhibition, % at 10 µM; actives 0.44% (n = 330,000); AID 485275;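 active = plate passing quality check with inhibition over a set limit, or well fluorescence over plate mean plus 4 SD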;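 also: Nile Red retained in pooled yeast measured as flow cytometry median fluorescence; higher means more Nile Red kept so more efflux inhibition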
MEKK2 WT-MEK5: raises or lowers MEK5 binding to wildtype human MEKK2 PB1 domain | bead flow cytometry, Alexa488-MEK5 binding to MEKK2 WT; actives lie on both sides | binding response (% of control), % at 10 µM | actives 1.1% (n = 290,000); in the data active = binding response below about 67% or above about 130%
MEKK2mut PB1 HTS: signal of MEK5 binding to mutant human MEKK2 PB1 domain; actives 0.35% (n = 290,000); percent response, % at 10 µM; bead flow cytometry, Alexa488-MEK5 binding to MEKK2 mutant; in the data active = percent response above about 24%, passing the limit was not always enough
ABCB1 block: inhibitors of human ABCB1 transporter, ABCG2 counter-screen; CCRF-Adr cells, JC-1 efflux, flow cytometry; inhibition, % at 6.6 µM; actives 0.067% (n = 190,000); AID 1326; in the data active = inhibition above about 40%;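 also: higher value means more JC-1 retained so stronger ABCB1 efflux block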
Large screens that a line does not name were inactive; [ ] = another dose, or the depositor's remark.

COc1ccc(-c2cnc(N)n2CC2CCCO2)cc1 (stereo not drawn)	MEKK2 WT-MEK5 -6.0
CC(=O)Nc1cccc(C(=O)N/N=C/c2ccc(C)o2)c1	none
Nc1nc(-c2cccnc2)nn1C(=O)c1ccc(Cl)cc1	MEKK2 WT-MEK5 -3.0 (no result: Efflux pump mplx)
CC1CCCCC12NC(=O)N(CC(=O)NCCc1c[nH]c3ccccc13)C2=O (stereo not drawn)	none (no result: MEKK3 PB1 HTS, ABCG2 inh, MEKK2 WT-MEK5, MEKK2mut PB1 HTS, ABCB1 block)
O=C(OCCCN=C1NS(=O)(=O)c2ccccc21)c1ccc([N+](=O)[O-])cc1	none
COC(=O)c1ccc(OC(=O)C23CCC(C)(C(=O)O2)C3(C)C)cc1 (stereo not drawn)	none
COc1ccc(N=C2S/C(=C\c3ccc(C)s3)C(=O)N2CC(C)C)cc1	none
Cc1ccc(Nc2nc(N/N=C/c3c[nH]c4ccccc34)nc(N3CCOCC3)n2)cc1	MEKK3 PB1 HTS 145.0
O=C(Nc1ccnn1C1CCN(Cc2c[nH]c3ccccc23)CC1)c1ccccc1	MEKK2 WT-MEK5 135.0 (no result: ABCG2 inh, ABCB1 block)
COc1ccc(CCN(C)C(=O)CCc2nnc(-c3ccccc3)o2)cc1OC	MEKK2 WT-MEK5 7.0
Cc1coc2c1C(=O)C(=O)c1c-2ccc2c1CCCC2(C)C	none
CCN(CC)CCNC(=O)c1cn(CCOC)c(=O)c2c1c1ccccc1n2C	none (no result: ABCG2 inh, ABCB1 block)
COc1ccc2nc(C)cc(NCc3cccc(C(F)(F)F)c3)c2c1	MEKK2 WT-MEK5 154.0 (no result: ABCG2 inh, ABCB1 block)
CCN1C(=O)/C(=C/C=C2/Sc3ccccc3N2CCO)SC1=S	none
CS(=O)(=O)N1N=C(c2cccs2)CC1c1ccccc1 (stereo not drawn)	MEKK2 WT-MEK5 0.0 (no result: ABCG2 inh, ABCB1 block)
N#CC1=C(S)N(c2ccccc2)C(c2ccc(-c3cc(Cl)ccc3Cl)o2)NC1=O (stereo not drawn)	Efflux pump mplx 0.5
CCCCCCOc1ccc(N2C(=O)CC(NCc3ccc(S(N)(=O)=O)cc3)C2=O)cc1 (stereo not drawn)	MEKK2 WT-MEK5 -4.0 (no result: ABCG2 inh, ABCB1 block)
O=C1C(c2ccncc2)N(CCC2=CCCCC2)C(=O)CN1C1CCCCC1 (stereo not drawn)	none
Cc1cccc(CN2C(=O)c3ccccc3S(=O)(=O)c3ccc(C(=O)NCCCN4CCCC4)cc32)c1	MEKK2 WT-MEK5 141.0 (no result: ABCG2 inh, ABCB1 block)
COc1ccccc1/C=C/CN1CCSCC1	none (no result: ABCG2 inh, ABCB1 block)
COC(=O)c1[nH]c2cc(C)ccc2c1NC(=O)CN1CCN(c2ccccc2OC)CC1	none
C=CCOc1ccc(CN(C)CC(O)COc2cccc3ccccc23)cc1 (stereo not drawn)	MEKK2 WT-MEK5 142 (no result: ABCG2 inh, ABCB1 block)
Cc1cc(C)c(S(=O)(=O)c2cccc(Cl)c2)c(=O)[nH]1	none (no result: ABCG2 inh, ABCB1 block)
N#Cc1c(NCCN)nc(NCc2ccccc2)c2c1CCN(Cc1ccccc1)C2	MEKK2 WT-MEK5 169.0, MEKK2mut PB1 HTS 36.0 (no result: ABCG2 inh, Efflux pump mplx, ABCB1 block)
CCOC(=O)c1sc(Nc2ccc(Br)cc2)nc1C	MEKK2 WT-MEK5 -4.0 (no result: ABCG2 inh, ABCB1 block)
Cc1ccc(O)c(-c2cc(-c3ccc(F)cc3)no2)c1	none (no result: ABCG2 inh, ABCB1 block)
CCC(C)Nc1nc(-c2c[nH]c3ccccc23)cs1 (stereo not drawn)	MEKK3 PB1 HTS 78.0[inhibitor], MEKK2 WT-MEK5 -19.0 (no result: ABCG2 inh, ABCB1 block)
COc1ccc(C(c2nnnn2C(C)C)N2CCN(C(=O)c3ccco3)CC2)cc1 (stereo not drawn)	MEKK3 PB1 HTS 53.0[inhibitor], MEKK2 WT-MEK5 46.0[inhibitor] (no result: ABCG2 inh, ABCB1 block)
CCOc1cc(/C=N/NC(=O)CCc2n[nH]c(=O)[nH]c2=O)ccc1O	none
CCOC(=O)c1sc(-c2ccc(Cl)cc2Cl)nc1O	none (no result: ABCG2 inh, ABCB1 block)
Clc1ccc(Cn2ncc3c(NCc4ccccc4)ncnc32)c(Cl)c1	Efflux pump mplx 5.5
N#CC1=C(N)OC2=C(CCc3ccccc32)C1c1ccccc1Cl (stereo not drawn)	MEKK3 PB1 HTS 144.0
COc1cc2c(cc1NC(=O)c1cc(-c3ccncc3)nc3ccccc13)oc1ccccc12	MEKK2 WT-MEK5 16
CC1(C)CC(=O)C2=C(C1)N(Cc1ccco1)C(=O)C2(NC(=O)c1cccnc1)C(F)(F)F (stereo not drawn)	MEKK3 PB1 HTS 56.0[inhibitor]
CN(C)CCCNS(=O)(=O)c1ccc(N2CCC(c3ccc(Cl)cc3)=N2)cc1	MEKK2 WT-MEK5 162.0
